Experimental data published in ChEMBL document CHEMBL1141110, “Structure-activity relationships of new A,D-ring modified steroids as aromatase inhibitors: design, synthesis, and biological activity evaluation” (J Med Chem, 2005).

T1: Aromatase (Homo sapiens, UniProt P11511)
T1 sequence (P11511 whole entry): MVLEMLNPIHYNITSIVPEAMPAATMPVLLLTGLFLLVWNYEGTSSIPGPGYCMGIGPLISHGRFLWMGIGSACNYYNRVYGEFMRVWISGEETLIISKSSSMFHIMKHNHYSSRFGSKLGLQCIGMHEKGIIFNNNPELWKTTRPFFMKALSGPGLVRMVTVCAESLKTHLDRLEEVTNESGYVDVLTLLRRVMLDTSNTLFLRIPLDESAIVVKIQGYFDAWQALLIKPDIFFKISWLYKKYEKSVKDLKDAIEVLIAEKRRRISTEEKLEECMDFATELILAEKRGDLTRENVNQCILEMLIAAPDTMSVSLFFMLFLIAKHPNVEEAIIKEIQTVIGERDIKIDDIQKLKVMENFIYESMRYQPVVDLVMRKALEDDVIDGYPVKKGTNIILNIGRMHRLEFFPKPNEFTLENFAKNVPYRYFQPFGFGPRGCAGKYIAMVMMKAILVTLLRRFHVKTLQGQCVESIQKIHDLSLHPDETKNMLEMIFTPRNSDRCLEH

B1: Aromatase (Homo sapiens) (protein)
chain: T1 sequence (P11511 whole entry)

Assays:
[1] = molecular target: T1, Aromatase; test: Percent inhibition at 2 uM against aromatase protein from human placental microsomes using [1-beta-3H]-androstenedione
Summary of the method: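 Screening used 20 µg microsomal protein from human placenta, 40 nM [1β-3H]androstenedione (1 µCi) and inhibitor at 2 µM in 67 mM K phosphate pH 7.4. Reaction was started with 150 µM NADPH and run 15 min at 37 °C. 3H2O release was measured by scintillation counting after chloroform and charcoal-dextran cleanup. Inhibition is given relative to the no-inhibitor control. Triplicates.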

[2] = molecular target: T1, Aromatase; test: Inhibition constant against aromatase protein from human placental microsomes using [1-beta-3H]-androstenedione; Competitive inhibition
Summary of the method: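 Microsomes from human placenta. Kinetic runs used 10-30 nM [1β-3H]androstenedione with 150 µM NADPH, a range of inhibitor and substrate concentrations, and 5 min at 37 °C in 67 mM K phosphate pH 7.4. Released 3H2O was separated with chloroform and dextran-coated charcoal, then scintillation counted. Inhibition type was taken from Lineweaver-Burk plots and Ki from Dixon plots. Triplicates.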

[3] = molecular target: T1, Aromatase; test: Ratio of Michaelis-Menten constant and inhibition constant for aromatase enzyme; Competitive inhibition
Summary of the method: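 Ratio of substrate Km to Ki. Km for androstenedione and Ki come from the same placental-microsome kinetic runs: 10-30 nM [1β-3H]androstenedione, 150 µM NADPH, 5 min at 37 °C, with 3H2O release as the read-out. Ki was taken from Dixon plots.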

[4] = molecular target: T1, Aromatase; test: Inhibitory concentration against aromatase protein from human placental microsomes using [1-beta-3H]-androstenedione; Competitive inhibition
Summary of the method: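 Human placental microsomes in 67 mM K phosphate pH 7.4 with 200 nM [1β-3H]androstenedione (1 µCi) and graded inhibitor concentrations; inhibitors were dissolved in ethanol. Reaction was started with 150 µM NADPH and run 15 min at 37 °C. 3H2O was extracted with chloroform and dextran-coated charcoal, then scintillation counted. Triplicates.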

[5] = substrate: C[C@]12CCC(=O)C=C1CC[C@@H]1[C@@H]2CC[C@]2(C)C(=O)CC[C@@H]12; test: Michaelis-Menten constant against Aromatase; set-up: species or system Homo sapiens
Summary of the method: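 Human placental microsomes (cotyledon homogenate, differential centrifugation, stored -80 °C), 67 mM potassium phosphate pH 7.4. Kinetic runs used 10-30 nM [1β-3H]androstenedione, NADPH 150 µM to start, 5 min at 37 °C. Aromatization read as released 3H2O after chloroform and dextran-charcoal extraction, by scintillation counting. Lineweaver-Burk analysis; points are means of three determinations.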

Molecule	inhibition at 2 µM [1]	Ki [2]	Km/Ki [3]	IC50 [4]	Km [5]
C[C@]12CCC3C(CC[C@H]4[C@@H](O)[C@H](O)CC[C@]34C)C1CCC(=O)O2 (stereo partly specified)	8.1%				
C[C@]12CC[C@H](O)[C@@H](O)[C@H]1CC[C@@H]1[C@@H]2CC[C@]2(C)C(=O)CC[C@@H]12	10.1%				
C[C@]12CC[C@@H](O)[C@H](O)[C@@H]1CC[C@@H]1[C@@H]2CC[C@]2(C)C(=O)CC[C@@H]12	34.6%				
C[C@]12CCC3C(CC[C@H]4C(O)(C#N)[C@H](O)CC[C@]34C)C1CCC(=O)O2 (stereo partly specified)	17.6%				
C[C@]12CCC(=O)C(O)=C1CCC1C2CC[C@]2(C)OC(=O)CCC12 (stereo partly specified)	72.5%	660 nM	0.087	1850 nM	
C[C@]12CCC(=O)C(O)=C1CC[C@@H]1[C@@H]2CC[C@]2(C)C(=O)CC[C@@H]12 [FORMESTANE]	99.1%			42 nM	
C[C@]12CCC3C(CC[C@H]4C(=O)[C@H](O)CC[C@]34C)C1CCC(=O)O2 (stereo partly specified)	16.6%				
C[C@]12CCC3C(CC[C@H]4C=CCC[C@]34C)C1CCC2=O (stereo partly specified)	95.9%	50 nM	1.15	225 nM	
C[C@]12CCC3C(CC[C@@]4(C=O)OC(=O)CC[C@]34C)C1CCC2=O (stereo partly specified)	11%				
C[C@]12CC[C@@H](O)C(=O)[C@@H]1CC[C@@H]1[C@@H]2CC[C@]2(C)C(=O)CC[C@@H]12	83.3%	147 nM	0.39	670 nM	
C[C@]12CCC3C(CC[C@@H]4[C@H]5O[C@H]5CC[C@]34C)C1CCC2=O (stereo partly specified)	14.6%				
C[C@]12CC[C@H]3O[C@H]3[C@@H]1CC[C@@H]1[C@@H]2CC[C@]2(C)C(=O)CC[C@@H]12	96.4%	38 nM	1.51	145 nM	
B1					0.0575 µM
